b-catenin transl – modulators of beta-catenin nuclear translocation, primary screen, imaging, HeLa cells, immunofluorescence, high-content | AID 1665, 2009 | 190,000 tested, 0.3% active | nuclear translocation activity, % at 5 µM;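 active = nuclear translocation activity above 50% at 5 µM, with a well cell count of 50 or more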;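 also: per-cell ratio of nuclear to cytoplasmic median beta-catenin stain intensity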
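Technique: fluorescence imaging of beta-catenin antibody stain plus DAPI / Material: human HeLa cell line / Incubation: compound treatment 24 h, 37°C, 5% CO2 / Read-out basis: % activation of per-cell nuclear versus cytoplasmic median beta-catenin signal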
BaF3 parental – parental Ba/F3 cell viability inhibition, counter-screen for JAK2V617F inhibitor project, murine pro-B, CellTiter-Glo luminescence; CellTiter-Glo ATP luminescence; inhibition, % at 5.6 µM; 220,000 tested, 1.1% active;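 active = inhibition above a per-campaign cutoff, the mean inhibition of all tested compounds plus 3 SD, cut at about 27% in these data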
Ba/F3 V617F tox – reduced viability of JAK2V617F-dependent Ba/F3 cells, primary screen, JAK2V617F inhibitor project, cell-based, Ba/F3 EpoR-JAK2V617F, luminescence; ATP luminescence; inhibition, % at 5.6 µM; 220,000 tested, 1.1% active;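 active = inhibition above the campaign mean plus 3 SD over all tested compounds, cut at about 24% in these data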;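 also: cytokine-independent growth of Ba/F3 cells driven by EpoR plus mutant JAK2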
APP 5UTR inh – inhibitors of APP translation via 5'UTR reporter, primary screen, APP 5'UTR luciferase, SH-SY5Y cells. SH-SY5Y APP 5'UTR-luciferase reporter, luminescence. inhibition, % at 2 µM. 190,000 tested, 0.82% active. AID 1285, 2008;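 active = inhibition above a set limit, derived from the sample mean plus 3 SD, cut at about 45% in these data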
IEC-6 tox – cytotoxicity in IEC-6 intestinal epithelial cells, primary screen, cytotoxicity control for KLF5 inhibitor project, cell-based, luminescence; AID 1825, 2009; IEC-6 cytotoxicity, luminescence viability; 290,000 tested, 0.78% active; inhibition, % at 5 µM; in the data active = inhibition above about 22%
MT stabilize HCS – microtubule stabilizers in HeLa cells, primary screen, imaging, high-content imaging; % tubulin-high responders, % at 10 µM; 200,000 tested, 0.83% active; HeLa tubulin immunostaining HCS, 24 h; share of cells brighter than vehicle mean+2SD; AID 2205, 2009;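 active = plate Z-score above 3 for both tubulin-high and condensed-nucleus cell shares, with cell loss under 80%, at 10 µM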;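 also: anti alpha tubulin signal scored within the nucleus-defined area of each cell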
A number is an active result; i = inactive; nt = no result given. In the library only some 2.2% were active in any assay of this set; here they are far more common.

SMILES	b-catenin transl	BaF3 parental	Ba/F3 V617F tox	APP 5UTR inh	IEC-6 tox	MT stabilize HCS
Clc1ccc(Cn2ncc3c(NCc4ccccc4)ncnc32)c(Cl)c1	i	i	i	i	i	17
Cn1c(C(=O)N2CCCC(C(=O)O)C2)cc2sccc21 (centres undefined)	nt	95	i	i	i	i
O=C(COc1ccccc1Cl)N1CCCC1	i	i	i	i	i	i
Nc1nc(-c2ccc(NC(=O)c3ccco3)cc2)cs1	nt	nt	nt	nt	i	nt
CCc1ccc(CN(C)Cc2nc(-c3cccc(Cl)c3)no2)nc1	i	i	i	i	i	i
Cc1ccc(C(=O)Nc2ncc(Cc3ccc(SC(F)F)cc3)s2)cc1	135	i	i	93	i	i
CC12CN(C(=O)c3ccc(Cl)cc3)C3(C#N)CC1CCC23C (centres undefined)	nt	i	i	i	i	i
N#C/C(=C\c1ccc(N2CCOCC2)o1)c1nc2ccccc2[nH]1	i	i	i	i	i	i
CCN(CC)c1ccc(/C=N/NC(=O)c2c(Cl)cnn2C)c(O)c1	i	i	i	60	i	i
N#CCCN(C(=O)c1ccc2c(=O)n3c(nc2c1)CCCCC3)c1ccccc1	nt	nt	nt	nt	i	nt
COc1ccc(/C=N/NC(=O)CCSc2nc3ccccc3s2)cc1	131	i	i	i	i	29
CCN(CC)c1ccc(S(=O)(=O)N2CCOCC2)cc1NC(=O)CSc1n[nH]c(N)n1	i	i	i	nt	i	nt
COc1ccccc1CNc1nc(=S)[nH]c2cc(OC)c(OC)cc12	nt	nt	nt	nt	i	nt
O=C1C(NS(=O)(=O)c2ccc(Br)cc2)=C(N2CCCCC2)C(=O)c2ccccc21	nt	nt	nt	nt	i	nt
CCOc1ccc(NCc2nnc(SCC(=O)Nc3cc(C)on3)n2-c2ccccc2OC)cc1	i	i	i	i	i	24
C[n+]1ccccc1COc1ccc(C(C)(C)C)cc1	nt	67.8	72.6	i	i	i
O=C(/C=C/c1ccco1)Oc1cc(Br)cc(/C=N/NC(=O)c2ccccc2O)c1	i	i	i	64	i	i
CCn1c(=O)c(=O)[nH]c2cc(C(=O)NC3CCCc4ccccc43)ccc21 (centres undefined)	i	i	i	i	i	29
O=C(CSCc1ccc(Cl)cc1)Nc1ccccc1O	i	i	i	i	i	i
CCCn1c(=N)n(CC(=O)C(C)(C)C)c2ccccc21	i	i	i	i	i	i
CCOC(=O)c1c(C)[nH]c(C)c1S(=O)(=O)N1c2ccccc2CC1C (centres undefined)	nt	nt	nt	nt	i	nt
CCOC(=O)c1c(C)c(C(=O)NCCOC)c(C)n1CC	i	i	i	i	i	i
Cn1cccc1/C=N/NC(=O)c1cccnc1	i	i	i	i	i	i
COCCCNC(=S)NNC(=O)c1cc(Cl)c(O)c(Cl)c1	i	i	i	nt	i	nt
CCCc1cc(C(=O)Nc2ccc(CC)cc2)no1	nt	nt	nt	nt	i	nt
SMILES	b-catenin transl	BaF3 parental	Ba/F3 V617F tox	APP 5UTR inh	IEC-6 tox	MT stabilize HCS
COc1cc(/C=C2/SC(=Nc3ccc(O)cc3)NC2=O)ccc1O	i	72.5	75.2	nt	i	nt
Cc1nn(C)c(C)c1C(C)NC(=O)c1cc(COc2ccc(F)c(F)c2)on1 (centres undefined)	nt	nt	nt	nt	i	nt
O=C(COc1ccccc1Cl)Nc1nnc(S(=O)(=O)N2CCCCCC2)s1	nt	nt	nt	nt	i	nt
Cc1ccc(-n2ncc3c2CC(C)(C)CC3NC(=O)CCc2cccnc2)cc1 (centres undefined)	nt	nt	nt	nt	i	nt
COCCn1c(=NC(=O)c2ccc(S(=O)(=O)N3CCc4ccccc4C3)cc2)sc2cc(OC)ccc21	i	i	i	i	i	i
Cc1cc(Br)c(NC(=O)CN2CCCC2)c(Br)c1	nt	nt	nt	nt	i	nt
CN(C1=C(N2CCCCC2)C(=O)c2ccccc2C1=O)c1ccccc1	i	65	26	i	i	i
Cc1cc2nc(-c3ccc(SCc4ccc(C(=O)O)cc4)nc3)[nH]c2cc1C	i	i	i	i	i	18
COCCCN1C(=O)c2ccc(C(=O)NCCc3ccccc3)cc2C1=O	nt	nt	nt	nt	i	nt
CCOc1ccccc1-n1c(COc2ccccc2)nnc1SCC(N)=O	i	i	i	52	i	i
Cn1c(-c2ccc3c(c2)OCO3)cnc1NCc1ccccc1	i	i	i	i	i	20
